Reference: ChEMBL document CHEMBL1126796, “2-(Alkylamino)nicotinic acid and analogs. Potent angiotensin II antagonists” (J Med Chem, 1993)

Tests used:
Rattus norvegicus [1] = assay: % decrease in blood pressure after 24 hours at a dose of 0.1 mg/kg in male rats by using Furosemide-treated spontaneous hypertensive model; type: functional
Procedure, shortened: (§1)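 Male SHR, 20-24 weeks old, pretreated with furosemide 10 mg/kg sc at 22 and 4 h before the experiment; compound dosed orally. Arterial pressure was recorded from an indwelling femoral artery catheter with on-line blood pressure and heart rate analysis. Read-out is % fall in blood pressure at 4 h and at 24 h, ±SEM, with number of rats.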

[2] = Bioavailability after oral dose of 0.3 mg/kg; type: ADME, organism-based; conditions: eutheria, in vivo
Procedure, shortened: (§2)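 Male Sprague-Dawley-derived rats were dosed with compound in normal saline (1 mL/kg), by gavage or as a slow IV bolus into the jugular vein. Heparinized tail-vein blood was taken at 0.25-24 h, extracted liquid-liquid and assayed by reverse-phase HPLC. Cmax is the observed peak concentration and AUC is mean (SEM). F compares oral with IV AUC, corrected for dose and assuming dose proportionality.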

[3] = Tmax value after oral dose of 3 mg/kg; type: ADME, organism-based; set-up: dose 3 mg/kg, route oral; conditions: in vivo
Procedure, shortened: (§3)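 Male Sprague-Dawley-derived rats. Compound was given in normal saline at 1 mL/kg, either as a slow iv bolus into the jugular vein or orally by gavage. Plasma underwent liquid-liquid extraction and reverse-phase HPLC. Terminal elimination half-life and time of observed peak concentration were taken from the profiles.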

[4] = Tmax value after oral dose of 0.3 mg/kg; type: ADME, organism-based; set-up: dose 0.3 mg/kg, route oral; conditions: in vivo; procedure, shortened: as §3
[5] = Area under curve after oral dose of 3 mg/kg; type: ADME, organism-based; set-up: dose 3 mg/kg, route oral; conditions: in vivo; procedure, shortened: as §2
Rattus norvegicus [6] = assay: % decrease in blood pressure after 4 hours in male rats at a dose of 0.3 mg/kg by using Renal artery hypertensive model; type: functional
Procedure, shortened: (§4)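 Male Sprague-Dawley rats (300-350 g) were made hypertensive by renal artery ligation and used on day 6 or 7 after ligation. Arterial pressure was measured from an indwelling femoral artery catheter, with blood pressure and heart rate recorded on line. Read-out is % decrease in blood pressure at 4 h, ±SEM, with number of rats.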

[7] = Half-life period after oral dose of 0.3 mg/kg; type: ADME, organism-based; set-up: dose 0.3 mg/kg, route oral; conditions: in vivo; procedure, shortened: as §2
[8] = Volume of distribution of the terminal phase (= CLp+ plasma elimination rate constant) after intravenous dose of 1 mg/kg; type: ADME, organism-based; set-up: dose 1 mg/kg, route intravenous; conditions: read-out: Vbeta
Procedure, shortened: (§5)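 Jugular-vein slow iv bolus (normal saline, 1 mL/kg) in male Sprague-Dawley-derived rats. Plasma was sampled via the tail vein at 0.1–24 h and measured by reverse-phase HPLC after liquid-liquid extraction. Central volume was taken as dose divided by plasma concentration at time zero. Terminal-phase volume was derived from clearance and the plasma elimination rate constant.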

[9] = Bioavailability after oral dose of 0.1 mg//kg; type: ADME, organism-based; conditions: eutheria, in vivo; procedure, shortened: as §2
Rattus norvegicus [10] = assay: % decrease in blood pressure after 4 hours at a dose of 0.1 mg/kg in male rats by using Furosemide-treated spontaneous hypertensive model; type: functional; procedure, shortened: as §1
[11] = Tmax value after oral dose of 0.1 mg//kg; type: ADME, organism-based; conditions: in vivo; procedure, shortened: as §3
[12] = Volume of distribution of the terminal phase (= CLp+ plasma elimination rate constant) after intravenous dose of 0.3 mg/kg; type: ADME, organism-based; set-up: dose 0.3 mg/kg, route intravenous; conditions: read-out: Vbeta; procedure, shortened: as §5
[13] = Volume of distribution of central compartment (= dose+ plasma concentration at time zero) after intravenous dose of 3 mg/kg; type: ADME, organism-based; set-up: dose 3 mg/kg, route intravenous; conditions: read-out: VI; procedure, shortened: as §5
[14] = Half-life period after oral dose of 1 mg/kg; type: ADME, organism-based; set-up: dose 1 mg/kg, route oral; conditions: in vivo; procedure, shortened: as §2
[15] = Volume of distribution of the terminal phase (= CLp+ plasma elimination rate constant) after intravenous dose of 3 mg/kg; type: ADME, organism-based; set-up: dose 3 mg/kg, route intravenous; conditions: read-out: Vbeta; procedure, shortened: as §5
[16] = Half-life period of compound after intravenous dose of 0.3 mg/kg; type: ADME, organism-based; set-up: dose 0.3 mg/kg, route intravenous; conditions: in vivo; procedure, shortened: as §3
[17] = Half-life period of compound after intravenous dose of 1 mg/kg; type: ADME, organism-based; set-up: dose 1 mg/kg, route intravenous; conditions: in vivo; procedure, shortened: as §3
Rattus norvegicus [18] = assay: % decrease in blood pressure after 24 hours at a dose of 1 mg/kg in male rats by using Furosemide-treated spontaneous hypertensive model; type: functional; procedure, shortened: as §1
[19] = Cmax value after oral dose of 0.3 mg/kg; type: ADME, organism-based; set-up: dose 0.3 mg/kg, route oral; conditions: in vivo; procedure, shortened: as §2
[20] = Tmax value after oral dose of 1 mg/kg; type: ADME, organism-based; set-up: dose 1 mg/kg, route oral; conditions: in vivo; procedure, shortened: as §3
[21] = Area under curve after oral dose of 0.3 mg/kg; type: ADME, organism-based; set-up: dose 0.3 mg/kg, route oral; conditions: in vivo; procedure, shortened: as §2
[22] = Area under curve after oral dose of 0.1 mg//kg; type: ADME; procedure, shortened: as §2
[23] = Half-life period after oral dose of 3 mg/kg; type: ADME, organism-based; set-up: dose 3 mg/kg, route oral; conditions: in vivo; procedure, shortened: as §2
[24] = Bioavailability after oral dose of 1 mg/kg; type: ADME, organism-based; conditions: eutheria, in vivo; procedure, shortened: as §2
[25] = Volume of distribution of central compartment (= dose+ plasma concentration at time zero) after intravenous dose of 1 mg/kg; type: ADME, organism-based; set-up: dose 1 mg/kg, route intravenous; conditions: read-out: VI; procedure, shortened: as §5
[26] = Plasma clearance after intravenous dose of 3 mg/kg; type: ADME, organism-based; set-up: dose 3 mg/kg, route intravenous; conditions: read-out: Clp
Procedure, shortened: (§6)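 Male Sprague-Dawley-derived rats received a slow iv bolus into the jugular vein of the compound in normal saline (1 mL/kg). Tail-vein heparinized blood was drawn from 0.1 to 24 h and assayed by reverse-phase HPLC after liquid-liquid extraction. Total plasma clearance was calculated as dose divided by AUC and reported as mean (SEM).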

Rattus norvegicus [27] = assay: % decrease in blood pressure after 4 hours at a dose of 1 mg/kg in male rats by using Renal artery hypertensive model; type: functional; procedure, shortened: as §4
[28] = Plasma clearance after intravenous dose of 1 mg/kg; type: ADME, organism-based; set-up: dose 1 mg/kg, route intravenous; conditions: read-out: Clp; procedure, shortened: as §6
[29] = Cmax value after oral dose of 0.1 mg//kg; type: ADME, organism-based; set-up: dose 0.1 mg//kg, route oral; conditions: in vivo; procedure, shortened: as §2
Rattus norvegicus [30] = assay: % decrease in blood pressure after 4 hours in male rats at a dose of 0.03 mg/kg by using Renal artery hypertensive model; type: functional; procedure, shortened: as §4
[31] = molecular target: T1, Type-1 angiotensin II receptor A (Rattus norvegicus, UniProt P25095); assay: Binding affinity against angiotensin II receptor from rat liver
T1 sequence (P25095 whole entry): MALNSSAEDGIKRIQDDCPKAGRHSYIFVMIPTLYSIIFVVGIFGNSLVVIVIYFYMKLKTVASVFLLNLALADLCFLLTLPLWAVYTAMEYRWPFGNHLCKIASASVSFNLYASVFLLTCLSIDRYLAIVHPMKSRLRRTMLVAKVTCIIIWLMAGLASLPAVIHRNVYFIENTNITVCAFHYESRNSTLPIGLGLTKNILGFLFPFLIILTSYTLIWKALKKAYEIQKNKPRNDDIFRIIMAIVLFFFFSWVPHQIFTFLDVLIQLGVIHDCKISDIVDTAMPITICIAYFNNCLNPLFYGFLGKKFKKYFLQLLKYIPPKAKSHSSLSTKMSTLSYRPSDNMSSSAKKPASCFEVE
Procedure, shortened: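 Rat liver membranes were incubated with [125I]-saralasin to measure angiotensin II type 1 receptor binding. Nonspecific binding was defined with 1 µM angiotensin.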

[32] = Bioavailability after oral dose of 3 mg/kg; type: ADME, organism-based; conditions: eutheria, in vivo; procedure, shortened: as §2
Rattus norvegicus [33] = assay: % decrease in blood pressure after 4 hours in male rats at a dose of 0.01 mg/kg by using Renal artery hypertensive model; type: functional; procedure, shortened: as §4
[34] = Cmax value after oral dose of 3 mg/kg; type: ADME, organism-based; set-up: dose 3 mg/kg, route oral; conditions: in vivo; procedure, shortened: as §2
[35] = Volume of distribution of central compartment (= dose+ plasma concentration at time zero) after intravenous dose of 0.3 mg/kg; type: ADME, organism-based; set-up: dose 0.3 mg/kg, route intravenous; conditions: read-out: VI; procedure, shortened: as §5
[36] = Area under curve after oral dose of 1 mg/kg; type: ADME, organism-based; set-up: dose 1 mg/kg, route oral; conditions: in vivo; procedure, shortened: as §2
Rattus norvegicus [37] = assay: % decrease in blood pressure after 4 hours at a dose of 1 mg/kg in male rats by using Furosemide-treated spontaneous hypertensive model; type: functional; procedure, shortened: as §1
[38] = Half-life period after oral dose of 0.1 mg//kg; type: ADME, organism-based; conditions: in vivo; procedure, shortened: as §2
[39] = Cmax value after oral dose of 1 mg/kg; type: ADME, organism-based; set-up: dose 1 mg/kg, route oral; conditions: in vivo; procedure, shortened: as §2
[40] = Half-life period of compound after intravenous dose of 3 mg/kg; type: ADME, organism-based; set-up: dose 3 mg/kg, route intravenous; conditions: in vivo; procedure, shortened: as §3
[41] = Plasma clearance after intravenous dose of 0.3 mg/kg; type: ADME, organism-based; set-up: dose 0.3 mg/kg, route intravenous; conditions: read-out: Clp; procedure, shortened: as §6

Which results are given for `CCCN(Cc1ccc(-c2ccccc2-c2nnn[nH]2)cc1)c1ncccc1C(=O)O`?
Decrease in blood pressure (Rattus norvegicus [1]): 36%; bioavailability [2]: 97.2%; Tmax [3]: 0.9 h; Tmax [4]: 1.4 h; AUC [5]: 90.15 µg/h/mL; Decrease in blood pressure (Rattus norvegicus [6]): 36%; half-life [7]: > 12 h; Vd [8]: 0.13 L/kg; bioavailability [9]: 97.9%; Decrease in blood pressure (Rattus norvegicus [10]): 23%; Tmax [11]: 1.3 h; Vd [12]: 0.17 L/kg; Vd [13]: 0.04 L/kg; half-life [14]: 6.9 h; Vd [15]: 0.12 L/kg; half-life [16]: 9.5 h; half-life [17]: 7.1 h; Decrease in blood pressure (Rattus norvegicus [18]): 46%; Cmax [19]: 1350 ng/mL; Tmax [20]: 0.9 h; AUC [21]: 24.44 µg/h/mL; AUC [22]: 8.21 µg/h/mL; half-life [23]: 5.7 h; bioavailability [24]: 34.9%; Vd [25]: 0.04 L/kg; clearance [26]: 0.07 mL/min; Decrease in blood pressure (Rattus norvegicus [27]): 40%; clearance [28]: 0.07 mL/min; Cmax [29]: 490 ng/mL; Decrease in blood pressure (Rattus norvegicus [30]): 10%; Ki [31]: 0.61 nM; bioavailability [32]: 36.3%; Decrease in blood pressure (Rattus norvegicus [33]): 22%; Cmax [34]: 9600 ng/mL; Vd [35]: 0.04 L/kg; AUC [36]: 28.87 µg/h/mL; Decrease in blood pressure (Rattus norvegicus [37]): 32%; half-life [38]: ≤ 12 h; Cmax [39]: 2770 ng/mL; half-life [40]: 6.6 h; clearance [41]: 0.07 mL/min
